The values below come from ChEMBL document CHEMBL1150419, “Structure-activity relationships of a peptide inhibitor of the human FcRn:human IgG interaction” (Bioorg Med Chem, 2008).

T1 sequence (P55899 whole entry): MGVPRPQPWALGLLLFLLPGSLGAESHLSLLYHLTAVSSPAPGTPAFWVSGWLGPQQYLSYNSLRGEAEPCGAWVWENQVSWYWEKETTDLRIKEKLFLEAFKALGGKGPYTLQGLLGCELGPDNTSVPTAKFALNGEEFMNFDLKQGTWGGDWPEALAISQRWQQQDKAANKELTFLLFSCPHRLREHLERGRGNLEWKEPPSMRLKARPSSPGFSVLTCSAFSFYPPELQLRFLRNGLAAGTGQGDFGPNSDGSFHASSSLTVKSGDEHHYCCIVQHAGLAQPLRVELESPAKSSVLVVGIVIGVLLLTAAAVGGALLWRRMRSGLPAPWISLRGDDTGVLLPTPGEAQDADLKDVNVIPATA

One experiment concerns the target T1, IgG receptor FcRn large subunit p51 (Homo sapiens, UniProt P55899). The experiment in a line: Binding affinity to human FcRn at pH 6 by surface plasmon resonance assay. Put shortly:
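Soluble human FcRn coupled to the dextran surface of a CM5 chip; peptide dilutions flowed over the chip. The equilibrium response at each dilution was plotted against concentration and fitted to a steady-state affinity model to give Kd.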
In general terms: In SPR one partner is held on a chip, and binding of the other changes the refractive index at the surface.
For orientation: Kd means the free concentration of one partner at which half of the binding sites on the other are occupied at equilibrium, for simple one-to-one binding. The low end stands for higher affinity, the high end for lower affinity. Take `CC(=O)Nc1ccc(C[C@H](NC(=O)[C@H](Cc2cnc[nH]2)NC(=O)CNC(=O)[C@@H](NC(=O)[C@@H](NC(=O)[C@H](Cc2ccccc2)NC(=O)[C@H](CCCN=C(N)N)NC(=O)[C@@H](N)CCC(N)=O)C(C)(C)S)[C@@H](C)O)C(=O)NCC(=O)NCC(=O)N[C@@H](CC(C)C)C(=O)N[C@@H](Cc2ccc(O)cc2)C(=O)N2CCC[C@H]2C(=O)N[C@@H](CS)C(=O)N[C@@H](CC(N)=O)C(=O)NCC(=O)N2CCC[C@H]2C(=O)O)cc1`: the affinity, expressed as Kd, was 270 µM. The molecule `CC(C)C[C@H](NC(=O)CNC(=O)[C@@H](CC(=O)O)NC(=O)[C@H](Cc1ccccc1)NC(=O)[C@H](Cc1cnc[nH]1)NC(=O)CNC(=O)[C@@H](NC(=O)[C@@H](NC(=O)[C@H](Cc1ccccc1)NC(=O)[C@H](CCCN=C(N)N)NC(=O)[C@@H](N)CCC(N)=O)C(C)(C)S)[C@@H](C)O)C(=O)N[C@@H](Cc1ccc(O)cc1)C(=O)N1CCC[C@H]1C(=O)N[C@@H](CS)C(=O)N[C@@H](CC(N)=O)C(=O)NCC(=O)N1CCC[C@H]1C(=O)O` came in with a Kd of 0.58 µM.

For `CC(C)C[C@H](NC(=O)CNC(=O)CNC(=O)[C@H](Cc1ccccc1)NC(=O)[C@H](Cc1cnc[nH]1)NC(=O)CNC(=O)[C@@H](NC(=O)[C@H](NC(=O)[C@H](Cc1ccccc1)NC(=O)[C@@H](CCCN=C(N)N)NC(=O)[C@@H](N)CCC(N)=O)C(C)(C)S)[C@@H](C)O)C(=O)N[C@@H](Cc1ccc(O)cc1)C(=O)N1CCC[C@H]1C(=O)N[C@H](CS)C(=O)N[C@@H](CC(N)=O)C(=O)NCC(=O)N1CCC[C@H]1C(=O)O`, the Kd is 0.28 µM. This Kd is about 2.1-fold lower than that of the molecule before. On the same count and under the same terms, to `CC(C)C[C@H](NC(=O)CNC(=O)CNC(=O)[C@H](Cc1ccc([N+](=O)[O-])cc1)NC(=O)[C@H](Cc1cnc[nH]1)NC(=O)CNC(=O)[C@@H](NC(=O)[C@@H](NC(=O)[C@H](Cc1ccccc1)NC(=O)[C@H](CCCN=C(N)N)NC(=O)[C@@H](N)CCC(N)=O)C(C)(C)S)[C@@H](C)O)C(=O)N[C@@H](Cc1ccc(O)cc1)C(=O)N1CCC[C@H]1C(=O)N[C@@H](CS)C(=O)N[C@@H](CC(N)=O)C(=O)NCC(=O)N1CCC[C@H]1C(=O)O` belongs 84 µM. Same read-out and setting: the value for `CC(C)C[C@H](NC(=O)CNC(=O)CNC(=O)[C@H](Cc1ccccc1)NC(=O)[C@H](Cc1cnc[nH]1)NC(=O)CNC(=O)[C@@H](NC(=O)[C@@H](NC(=O)[C@H](Cc1ccccc1)NC(=O)[C@H](CCCNC(=N)N)NC(=O)[C@@H](N)CCC(N)=O)C(C)(C)S)[C@@H](C)O)C(=O)N[C@@H](Cc1ccc([N+](=O)[O-])cc1)C(=O)N1CCC[C@H]1C(=O)N[C@@H](CS)C(=O)N[C@@H](CC(N)=O)C(=O)NCC(=O)N1CCC[C@H]1C(=O)O` was 180 µM; that for `CC(C)C[C@H](NC(=O)CNC(=O)CNC(=O)[C@H](Cc1ccccc1)NC(=O)[C@H](Cc1cnc[nH]1)NC(=O)CNC(=O)[C@@H](NC(=O)[C@H](CCN)NC(=O)[C@H](Cc1ccccc1)NC(=O)[C@H](CCCN=C(N)N)NC(=O)[C@@H](N)CCC(N)=O)[C@@H](C)O)C(=O)N[C@@H](Cc1ccc(O)cc1)C(=O)N1CCC[C@H]1C(=O)N[C@@H](CC(=O)O)C(=O)N[C@@H](CC(N)=O)C(=O)NCC(=O)N1CCC[C@H]1C(=O)O` was 8.4 µM. In turn, `CC(C)C[C@H](NC(=O)CNC(=O)CNC(=O)[C@@H](Cc1ccccc1)NC(=O)[C@H](Cc1cnc[nH]1)NC(=O)CNC(=O)[C@@H](NC(=O)[C@@H](NC(=O)[C@H](Cc1ccccc1)NC(=O)[C@H](CCCN=C(N)N)NC(=O)[C@@H](N)CCC(N)=O)C(C)(C)S)[C@@H](C)O)C(=O)N[C@@H](Cc1ccc(O)cc1)C(=O)N1CCC[C@H]1C(=O)N[C@@H](CS)C(=O)N[C@@H](CC(N)=O)C(=O)NCC(=O)N1CCC[C@H]1C(=O)O` showed a Kd greater than 250 µM. For the molecule `CC(C)C[C@H](NC(=O)[C@H]1CSC2C[C@@H](NC(=O)[C@H](Cc3ccccc3)NC(=O)[C@H](Cc3cnc[nH]3)NC(=O)CNC(=O)[C@@H](NC(=O)[C@H](NC(=O)[C@H](Cc3ccccc3)NC(=O)[C@@H](N)CCCNC(=N)N)C(C)(C)S)[C@@H](C)O)C(=O)N21)C(=O)N[C@@H](Cc1ccc(O)cc1)C(=O)N1CCC[C@H]1C(=O)N[C@@H](CS)C(=O)O` (some centres not stated), the Kd came out at 0.99 µM.

In the case of `Cc1ccc(C[C@H](NC(=O)[C@H](Cc2cnc[nH]2)NC(=O)CNC(=O)[C@@H](NC(=O)[C@@H](NC(=O)[C@H](Cc2ccccc2)NC(=O)[C@H](CCCN=C(N)N)NC(=O)[C@@H](N)CCC(N)=O)C(C)(C)S)[C@@H](C)O)C(=O)NCC(=O)NCC(=O)N[C@@H](CC(C)C)C(=O)N[C@@H](Cc2ccc(O)cc2)C(=O)N2CCC[C@H]2C(=O)N[C@@H](CS)C(=O)N[C@@H](CC(N)=O)C(=O)NCC(=O)N2CCC[C@H]2C(=O)O)cc1`, the Kd is 0.2 µM. This Kd lies about 4.9-fold lower than the previous one. `CC(C)C[C@H](NC(=O)CNC(=O)CNC(=O)[C@H](Cc1ccccc1)NC(=O)[C@H](Cc1cnc[nH]1)NC(=O)CNC(=O)[C@@H](NC(=O)[C@H](CS)NC(=O)[C@H](Cc1ccccc1)NC(=O)[C@@H](N)CCCN=C(N)N)[C@@H](C)O)C(=O)N[C@@H](Cc1ccc(O)cc1)C(=O)N1CCC[C@H]1C(=O)N[C@@H](CS)C(=O)O`: the affinity, expressed as Kd, was 10 µM.

In turn, `CC(C)C[C@H](NC(=O)CNC(=O)CNC(=O)[C@H](Cc1ccccc1)NC(=O)[C@H](Cc1cnc[nH]1)NC(=O)CNC(=O)[C@H](NC(=O)[C@H](NC(=O)[C@H](Cc1ccccc1)NC(=O)[C@H](CCCN=C(N)N)NC(=O)[C@@H](N)CCC(N)=O)C(C)(C)S)[C@@H](C)O)C(=O)N[C@@H](Cc1ccc(O)cc1)C(=O)N1CCC[C@H]1C(=O)N[C@H](CS)C(=O)N[C@@H](CC(N)=O)C(=O)NCC(=O)N1CCC[C@H]1C(=O)O` gave a Kd greater than 250 µM. Same read-out and setting: to `CC(C)C[C@H](NC(=O)CNC(=O)[C@@H](C)NC(=O)[C@H](Cc1ccccc1)NC(=O)[C@H](Cc1cnc[nH]1)NC(=O)CNC(=O)[C@@H](NC(=O)[C@@H](NC(=O)[C@H](Cc1ccccc1)NC(=O)[C@H](CCCNC(=N)N)NC(=O)[C@@H](N)CCC(N)=O)C(C)(C)S)[C@@H](C)O)C(=O)N[C@@H](Cc1ccc(O)cc1)C(=O)N1CCC[C@H]1C(=O)N[C@@H](CS)C(=O)N[C@@H](CC(N)=O)C(=O)NCC(=O)N1CCC[C@H]1C(=O)O` belongs 0.49 µM. On the same count and under the same terms, to `CC(C)C[C@H](NC(=O)[C@@H](Cc1ccccc1)NC(=O)CNC(=O)[C@H](Cc1ccccc1)NC(=O)[C@H](Cc1cnc[nH]1)NC(=O)CNC(=O)[C@@H](NC(=O)[C@@H](NC(=O)[C@H](Cc1ccccc1)NC(=O)[C@H](CCCNC(=N)N)NC(=O)[C@@H](N)CCC(N)=O)C(C)(C)S)[C@@H](C)O)C(=O)N[C@@H](Cc1ccc(O)cc1)C(=O)N1CCC[C@H]1C(=O)N[C@@H](CS)C(=O)N[C@@H](CC(N)=O)C(=O)NCC(=O)N1CCC[C@H]1C(=O)O` belongs 1.7 µM.

`CC(C)C[C@H](NC(=O)CNC(=O)CNC(=O)[C@H](Cc1ccc(N)cc1)NC(=O)[C@H](Cc1cnc[nH]1)NC(=O)CNC(=O)[C@@H](NC(=O)[C@@H](NC(=O)[C@H](Cc1ccccc1)NC(=O)[C@H](CCCN=C(N)N)NC(=O)[C@@H](N)CCC(N)=O)C(C)(C)S)[C@@H](C)O)C(=O)N[C@@H](Cc1ccc(O)cc1)C(=O)N1CCC[C@H]1C(=O)N[C@@H](CS)C(=O)N[C@@H](CC(N)=O)C(=O)NCC(=O)N1CCC[C@H]1C(=O)O` showed a Kd of 1 µM. Still for that read-out and setting: to `CC(C)C[C@H](NC(=O)CNC(=O)CNC(=O)[C@H](Cc1c(F)c(F)c(F)c(F)c1F)NC(=O)[C@H](Cc1cnc[nH]1)NC(=O)CNC(=O)[C@@H](NC(=O)[C@@H](NC(=O)[C@H](Cc1ccccc1)NC(=O)[C@H](CCCN=C(N)N)NC(=O)[C@@H](N)CCC(N)=O)C(C)(C)S)[C@@H](C)O)C(=O)N[C@@H](Cc1ccc(O)cc1)C(=O)N1CCC[C@H]1C(=O)N[C@@H](CS)C(=O)N[C@@H](CC(N)=O)C(=O)NCC(=O)N1CCC[C@H]1C(=O)O` belongs 70 µM; to `CC(C)C[C@H](NC(=O)[C@@H](Cc1ccc(O)cc1)NC(=O)CNC(=O)[C@H](Cc1ccccc1)NC(=O)[C@H](Cc1cnc[nH]1)NC(=O)CNC(=O)[C@@H](NC(=O)[C@@H](NC(=O)[C@H](Cc1ccccc1)NC(=O)[C@H](CCCN=C(N)N)NC(=O)[C@@H](N)CCC(N)=O)C(C)(C)S)[C@@H](C)O)C(=O)N[C@@H](Cc1ccc(O)cc1)C(=O)N1CCC[C@H]1C(=O)N[C@@H](CS)C(=O)N[C@@H](CC(N)=O)C(=O)NCC(=O)N1CCC[C@H]1C(=O)O`, 1.5 µM. On to `CC(C)C[C@H](NC(=O)[C@@H](Cc1cnc[nH]1)NC(=O)CNC(=O)[C@H](Cc1ccccc1)NC(=O)[C@H](Cc1cnc[nH]1)NC(=O)CNC(=O)[C@@H](NC(=O)[C@@H](NC(=O)[C@H](Cc1ccccc1)NC(=O)[C@H](CCCN=C(N)N)NC(=O)[C@@H](N)CCC(N)=O)C(C)(C)S)[C@@H](C)O)C(=O)N[C@@H](Cc1ccc(O)cc1)C(=O)N1CCC[C@H]1C(=O)N[C@@H](CS)C(=O)N[C@@H](CC(N)=O)C(=O)NCC(=O)N1CCC[C@H]1C(=O)O`, for which the affinity, expressed as Kd, was 2 µM. Still for that read-out and setting: the value for `CC(C)C[C@H](NC(=O)CN(C)C(=O)[C@@H](C)NC(=O)[C@H](Cc1ccccc1)NC(=O)[C@H](Cc1cnc[nH]1)NC(=O)CNC(=O)[C@@H](NC(=O)[C@@H](NC(=O)[C@H](Cc1ccccc1)NC(=O)[C@H](CCCNC(=N)N)NC(=O)[C@@H](N)CCC(N)=O)C(C)(C)S)[C@@H](C)O)C(=O)N[C@@H](Cc1ccc(O)cc1)C(=O)N1CCC[C@H]1C(=O)N[C@@H](CS)C(=O)N[C@@H](CC(N)=O)C(=O)NCC(=O)N1CCC[C@H]1C(=O)O` was 0.19 µM; that for `CC(C)C[C@H](NC(=O)[C@@H]1CCCN1C(=O)[C@@H](Cc1ccccc1)NC(=O)[C@H](Cc1ccccc1)NC(=O)[C@H](Cc1cnc[nH]1)NC(=O)CNC(=O)[C@@H](NC(=O)[C@@H](NC(=O)[C@H](Cc1ccccc1)NC(=O)[C@H](CCCNC(=N)N)NC(=O)[C@@H](N)CCC(N)=O)C(C)(C)S)[C@@H](C)O)C(=O)N[C@@H](Cc1ccc(O)cc1)C(=O)N1CCC[C@H]1C(=O)N[C@@H](CS)C(=O)N[C@@H](CC(N)=O)C(=O)NCC(=O)N1CCC[C@H]1C(=O)O` was 3.8 µM. On the same count and under the same terms, to `CC(C)C[C@H](NC(=O)CNC(=O)CNC(=O)[C@H](Cc1ccccc1)NC(=O)[C@H](Cc1cnc[nH]1)NC(=O)CNC(=O)[C@@H](NC(=O)[C@H](CS)NC(=O)[C@@H](N)Cc1ccccc1)[C@@H](C)O)C(=O)N[C@@H](Cc1ccc(O)cc1)C(=O)N1CCC[C@H]1C(=O)N[C@@H](CS)C(=O)N[C@@H](CC(N)=O)C(=O)NCC(=O)N1CCC[C@H]1C(=O)O` belongs 11 µM.

The target in a further experiment is T1, IgG receptor FcRn large subunit p51. The experiment in a line: Inhibition of human IgG binding to soluble human FcRn by ELISA. Put shortly:
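Biotinylated soluble human FcRn immobilized on neutravidin plates, incubated with hIgG (3 nM, constant) and peptide at varying concentrations for 2 h at 37 °C. After washing, bound hIgG detected with peroxidase-conjugated hIgG-specific Fab fragments.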
The IC50 is the concentration that inhibits the measured activity by half. A low value points to higher potency. Molecule `CC(C)C[C@H](NC(=O)CNC(=O)CNC(=O)[C@H](Cc1ccccc1)NC(=O)[C@H](Cc1cnc[nH]1)NC(=O)CNC(=O)[C@@H](NC(=O)[C@H](CS)NC(=O)[C@H](Cc1ccccc1)NC(=O)[C@@H](N)CCCN=C(N)N)[C@@H](C)O)C(=O)N[C@@H](Cc1ccc(O)cc1)C(=O)N1CCC[C@H]1C(=O)N[C@@H](CS)C(=O)O` returned a concentration for half-maximal inhibition (IC50) of 87 µM. Regarding `CC(C)C[C@H](NC(=O)CNC(=O)CNC(=O)[C@H](Cc1ccccc1)NC(=O)[C@H](Cc1cnc[nH]1)NC(=O)CNC(=O)[C@@H](NC(=O)[C@H](CS)NC(=O)[C@@H](N)Cc1ccccc1)[C@@H](C)O)C(=O)N[C@@H](Cc1ccc(O)cc1)C(=O)N1CCC[C@H]1C(=O)N[C@@H](CS)C(=O)N[C@@H](CC(N)=O)C(=O)NCC(=O)N1CCC[C@H]1C(=O)O`, the IC50 stood at 67 µM.
